Measured values published in publication PMC6072253 (ACS Omega, 2018).
In brackets after ≈: the same amount, converted by molar mass. Several values for one entry are separate records, joined by “and”; a condition that tells them apart may be missing. Equal values may be shown once.

Key:
[1] = successive pKa of the acid itself; no reference given; cited from earlier work
[2] = biological target: Cdk-9/T1 (Homo sapiens, UniProt P50750); test: Cdk-9/T1 radioactive; format: biochemical; settings: read-out: % inhibition (±SD) Cdk-9/T1, 500 nM
Method in brief: (§1)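 Radioactive filter-binding kinase assay using 33P-ATP, run at an external kinase-profiling centre, with the test compound at 500 nM. Enzyme activity remaining was expressed as a percentage of control, and % inhibition was calculated as 100 − % enzyme activity.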

[3] = in vitro dissolution under sink conditions; format: physicochemical
Method in brief: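 Samples (1 mL) were taken at 15, 30, 60, 120, 240 and 360 min and replaced with fresh prewarmed medium. Samples were filtered (0.45 μm PVDF), diluted in methanol and quantified by HPLC. Runs were in triplicate. AUC0–t was obtained by the trapezoidal rule to the last time point.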

[4] = biological target: Cdk-2/A (Homo sapiens, UniProt P24941); test: Cdk-2/A radioactive; format: biochemical; settings: read-out: % inhibition (±SD) Cdk-2/A, 500 nM
Method in brief: as §1

[5] = test system: Cdk-9; settings: read-out: Cdk-9 IC50; cited from earlier work
[6] = oral pharmacokinetics in BALB/c mice; format: in vivo; settings: 50 mg/kg
Method in brief: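 Male BALB/c mice aged 8–13 weeks received a single oral dose of 50 mg/kg in 1% v/v Tween 80 + 0.5% w/v sodium CMC. Retro-orbital blood was collected into K2EDTA (n = 3/time point) at 0.25–24 h. Plasma was prepared within 30 min and stored below −60 °C. Plasma was analysed by LC-MS/MS (LLOQ 5.05 ng/mL), and parameters were derived by noncompartmental analysis.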

[7] = moisture content by loss on drying; format: physicochemical; settings: at the end of 6 months
[8] = solubility in reaction solvents for scale-up; format: physicochemical
[9] = thermodynamic equilibrium solubility in water; format: physicochemical; settings: 25 °C, 24 h
Method in brief: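 Excess solid was added to water, vortexed for 5 min, then shaken at 300 rpm and 25 °C for 24 h. After centrifugation (14 000 rpm, 10 min), the supernatant was quantified by reversed-phase C18 HPLC. Elution used a methanol/0.1% formic acid gradient with photodiode detection and a 37 °C column. Calibration covered 5–160 μg/mL.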

Sequence of Cdk-9/T1 (P50750 whole entry): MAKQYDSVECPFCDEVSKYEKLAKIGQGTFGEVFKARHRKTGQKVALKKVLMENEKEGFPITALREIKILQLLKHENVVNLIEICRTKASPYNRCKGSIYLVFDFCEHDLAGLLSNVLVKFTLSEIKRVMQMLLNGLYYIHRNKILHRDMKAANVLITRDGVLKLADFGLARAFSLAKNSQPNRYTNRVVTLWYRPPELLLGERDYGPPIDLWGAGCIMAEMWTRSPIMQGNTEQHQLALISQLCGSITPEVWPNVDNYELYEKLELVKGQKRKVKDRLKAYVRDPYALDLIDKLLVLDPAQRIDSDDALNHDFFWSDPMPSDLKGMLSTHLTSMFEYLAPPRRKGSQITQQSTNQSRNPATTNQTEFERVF
Sequence of Cdk-9/T1 (O60563 whole entry partner): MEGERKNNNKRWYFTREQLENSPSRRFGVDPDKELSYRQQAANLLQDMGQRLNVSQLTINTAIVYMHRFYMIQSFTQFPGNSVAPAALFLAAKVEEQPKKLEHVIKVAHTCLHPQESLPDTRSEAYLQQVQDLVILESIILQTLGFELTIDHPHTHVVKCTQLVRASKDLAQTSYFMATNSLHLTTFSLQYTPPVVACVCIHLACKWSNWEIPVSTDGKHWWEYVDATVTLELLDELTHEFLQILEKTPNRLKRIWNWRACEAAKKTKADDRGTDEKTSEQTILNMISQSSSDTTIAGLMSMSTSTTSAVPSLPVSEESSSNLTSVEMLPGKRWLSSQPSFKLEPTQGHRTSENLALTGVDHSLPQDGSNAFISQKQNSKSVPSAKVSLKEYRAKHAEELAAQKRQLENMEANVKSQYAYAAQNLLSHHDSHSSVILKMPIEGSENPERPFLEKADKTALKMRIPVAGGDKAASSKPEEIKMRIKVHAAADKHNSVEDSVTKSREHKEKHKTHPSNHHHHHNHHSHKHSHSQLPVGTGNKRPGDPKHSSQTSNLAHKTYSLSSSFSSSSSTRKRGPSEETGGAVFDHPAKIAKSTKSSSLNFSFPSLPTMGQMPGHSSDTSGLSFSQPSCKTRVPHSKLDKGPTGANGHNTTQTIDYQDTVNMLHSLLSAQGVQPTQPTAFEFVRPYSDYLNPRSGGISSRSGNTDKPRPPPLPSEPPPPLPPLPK

Structure (SMILES) | pKa values of counterions [1] | inhibition at 0.5 µM [2] [%] | % drug dissolved in HCl buffer (pH 1.2) at 30 min ([3]; HCl buffer pH 1.2, 0.25% SLS, 30 min) [%] | AUC0–t (mean ± SEM), dissolution in HCl buffer (pH 1.2) ([3]; HCl buffer pH 1.2, 0.25% w/v SLS) [μg/mL min] | dissolution in phosphate buffer (pH 6.8) at the end of 60 min ([3]; phosphate buffer pH 6.8, 0.25% SLS, 60 min) [%] | AUC0–t (mean ± SEM), dissolution in phosphate buffer (pH 6.8) ([3]; phosphate buffer pH 6.8, 0.25% w/v SLS) [μg/mL min] | AUC0–t (mean ± SEM), dissolution in water ([3]; water, 0.25% w/v SLS) [µg·min/mL] | dissolution in water at the end of 120 min ([3]; water, 0.25% w/v SLS, 37 °C, 120 min) [% w/v] | inhibition at 0.5 µM [4] [%] | IC50 [5] [nM] | T1/2 [6] [h] | AUC(0-t) ([6]; male, BALB/c, mouse, plasma, po, AUC0–t) [ng·h/mL] | Cmax ([6]; male, BALB/c, mouse, plasma, po, Cmax) [ng/mL] | Tmax ([6]; male, BALB/c, mouse, plasma, po, Tmax) [h] | % moisture content [7] [% w/w] | solubility in methanol [8] [µg/mL] | solubility ([8]; methanol, solubility in methanol) [µg/mL] | thermodynamic equilibrium solubility in water [9]
Nc1ccc(C(=O)O)cc1 [4-aminobenzoic acid] | 2.38 |  |  |  |  |  |  |  |  |  |  |  |  |  |  |  |  | 
CN1CC[C@H](c2c(O)cc(O)c3c(=O)cc(/C=C/c4c(Cl)cccc4Cl)oc23)[C@H](O)C1 [IIIM-290, 2-((E)-2,6-Dichlorostyryl)-5,7-dihydroxy-8-((3S,4R)-3-hydroxy-1-methylpiperidin-4-yl)-4H-chromen-4-one] |  | 94 ± 0.8 | 83 | 2102.46 ± 80.09 | 63 | 4898.69 ± 317.03 | 3557.23 ± 247.03 | 49 | 90 ± 0.2 | 1.9 | 1.92 | 2570 | 656 | 1 | 3.5 | 500 (≈ 1080 µM) | ~500 (≈ 1080 µM) | ~8.6 µg/mL and 8.61 ± 1.8 µg/mL
O=C(O)CC(O)(CC(=O)O)C(=O)O [citric acid] | 3.73 |  |  |  |  |  |  |  |  |  |  |  |  |  |  |  |  | 
